Experiments:
[1] = target: T1, ZMYND8-PHD/Bromo/PWWP (ZMYND8-PBP) (Homo sapiens, UniProt Q9ULU4); assay: Isothermal titration calorimetry; format: binding; settings: ITC
T1 sequence (Q9ULU4 93-426 isoform Q9ULU4-10): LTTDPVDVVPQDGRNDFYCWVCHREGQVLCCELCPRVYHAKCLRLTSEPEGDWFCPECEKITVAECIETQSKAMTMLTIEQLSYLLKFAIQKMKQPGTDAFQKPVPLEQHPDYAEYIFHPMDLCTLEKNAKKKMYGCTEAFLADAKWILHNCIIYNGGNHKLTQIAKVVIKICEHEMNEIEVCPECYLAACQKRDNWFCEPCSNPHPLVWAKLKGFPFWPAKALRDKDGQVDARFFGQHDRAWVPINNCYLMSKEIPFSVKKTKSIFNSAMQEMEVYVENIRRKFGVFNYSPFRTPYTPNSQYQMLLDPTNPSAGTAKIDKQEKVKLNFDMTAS
Summary of the method: (§1)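 ZMYND8 PHD/Bromo/PWWP region, with its point and deletion mutants, was cloned into a bacterial GST-fusion expression vector and expressed as recombinant protein. Binding to histone H3 peptides was measured by isothermal titration calorimetry, and KD was taken from the titration.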

[2] = tested on: GST-tagged ZMYND8-PB (ZMYND8-PHD/Bromo); assay: Peptide pull-down assay, GST-tagged ZMYND8-PB; format: binding, human; settings: biotinylated peptides
Summary of the method: (§2)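 Biotinylated histone peptides were used to pull down GST-tagged ZMYND8 fragments expressed in bacteria from a GST-fusion vector. These fragments were PHD/Bromo, PHD/Bromo/PWWP, or deletion mutants of PHD/Bromo. The deletion mutants were tested against the H3 (1-21) peptide.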

ZMYND8-PBP, F109D = assay: ITC, ZMYND8-PBP F109D; format: binding, human; settings: H3K4me0 (1-25aa), relative to ZMYND8-PBP
Summary of the method: as §1

[3] = tested on: N-terminal truncated version of ZMYND8-PBP (residue 103-426); assay: ITC, N-terminal truncated ZMYND8-PBP; format: binding, human; settings: H3K4me0 (1-25aa)
Summary of the method: as §1

ZMYND8-PHD = assay: Peptide pull-down assay, ZMYND8-PHD alone; format: binding, human; settings: H3 (1-21) peptide
Summary of the method: as §2

[4] = tested on: ZMYND8-PBP, alanine mutation of D99; assay: ITC, ZMYND8-PBP alanine mutant of D99; format: binding, human; settings: H3K4me0 (1-25aa)
Summary of the method: as §1

[5] = tested on: ZMYND8-PBP, alanine mutation of D104; assay: ITC, ZMYND8-PBP alanine mutant of D104; format: binding, human; settings: H3K4me0 (1-25aa)
Summary of the method: as §1

[6] = tested on: ZMYND8-PBP, alanine mutation of E124; assay: ITC, ZMYND8-PBP alanine mutant of E124; format: binding, human; settings: H3K4me0 (1-25aa)
Summary of the method: as §1

[7] = tested on: ZMYND8-PBP, alanine mutation of D96; assay: ITC, ZMYND8-PBP alanine mutant of D96; format: binding, human; settings: H3K4me0 (1-25aa)
Summary of the method: as §1

[8] = target: T2, ZMYND8-PHD/Bromo (ZMYND8-PB) (Homo sapiens, UniProt Q9ULU4); assay: Isothermal titration calorimetry; format: binding; settings: ITC
T2 sequence (Q9ULU4 75-268 limits assumed): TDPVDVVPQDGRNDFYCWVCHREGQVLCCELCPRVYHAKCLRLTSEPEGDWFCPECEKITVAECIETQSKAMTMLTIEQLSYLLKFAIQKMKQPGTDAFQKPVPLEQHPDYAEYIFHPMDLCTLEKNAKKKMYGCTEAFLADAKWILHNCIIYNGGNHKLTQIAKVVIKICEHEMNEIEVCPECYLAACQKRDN
Summary of the method: as §1

ZMYND8-PBP, D108A = assay: ITC, ZMYND8-PBP alanine mutant of D108; format: binding, human; settings: H3K4me0 (1-25aa)
Summary of the method: as §1

For “H3K4me0: unmethylated H3K4 (H3 [1-21aa]; referred to as "H3K4me0")”, the Kd [1] was about 7.2 µM, the “interaction with ZMYND8-PB (pull-down), 300 mM NaCl wash” value [2] was “interacted” and the “enhancement of PBP's binding activity by F109D” value (ZMYND8-PBP, F109D) was ~ 11 fold. For the same substance, the “H3K4me0-binding activity of truncated ZMYND8-PBP” value [3] was “significant losses”, the “interaction with ZMYND8-PHD alone (pull-down)” value (ZMYND8-PHD) was “did not interact” and the “H3K4me0-binding activity of mutant” value [4] was “significant losses”. The “H3K4me0-binding activity of mutant” value [5] was “significant losses”, the “H3K4me0-binding activity of mutant” value [6] was “significant losses” and the “H3K4me0-binding activity of mutant” value [7] was “significant losses”. For the same substance, the Kd [8] was about 15 µM and the “H3K4me0-binding activity of mutant” value (ZMYND8-PBP, D108A) was “significant losses”.
